# ChEMBL document CHEMBL4270618, “Synthesis and biological evaluation of a library of hybrid derivatives as inhibitors of influenza virus PA-PB1 interaction” (Eur J Med Chem, 2018)
# Tests used:
# [1] = Cytotoxicity against MDCK cells assessed as decrease in cell viability after 48 hrs by MTT assay; format: cell-based, Canis lupus familiaris; settings: dog
# In short: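 MDCK at 5×10^3 cells/well with 2-fold serial dilutions from 250 µM, or DMSO, for 48 h. MTT (5 mg/mL stock in PBS) added for 4 h at 37 °C, then solubilising solution for 3 h at 37 °C. Absorbance read at 620 nm against DMSO = 100%. CC50 as mean ± SD, ≥3 experiments in duplicate.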
# [2] = Cytotoxicity against HEK293T cells assessed as decrease in cell viability after 24 hrs by MTT assay; format: cell-based, HEK-293T; settings: human
# In short: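 HEK 293T at 2×10^4 cells/well with 2-fold serial dilutions from 250 µM, or DMSO, for 24 h. MTT (5 mg/mL stock in PBS) added for 4 h at 37 °C, then solubilised for 3 h at 37 °C. Absorbance read at 620 nm, DMSO wells = 100% viability. CC50 as mean ± SD, ≥3 independent experiments in duplicate.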
# [3] = biological target: PA/PB1 (Influenza A virus (A/Puerto Rico/8/1934(H1N1)), UniProt P03431+P03433); assay: Inhibition of Influenza A virus A/PR/8/34 (H1N1) PA-PB1 interaction expressed in HEK293T cells assessed as decrease in RNA polymerase activity incubated for 24 hrs by minireplicon based luciferase reporter gene assay; format: cell-based
# In short: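 HEK 293T (2×10^5/well) transfected 24 h after seeding, by calcium phosphate, with PR8 PB1, PB2, PA and NP plasmids (100 ng each), a PolI firefly-luciferase minireplicon (50 ng) and SV40-Renilla (50 ng) for normalisation. Compound or DMSO present during transfection; medium renewed at 4 h with compound. Dual luciferase read at 24 h. EC50 as mean ± SD, ≥3 experiments in duplicate.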
# [4] = biological target: PA/PB1 (Influenza A virus (A/Puerto Rico/8/1934(H1N1)), UniProt P03431+P03433); assay: Inhibition of Influenza A virus A/PR/8/34 (H1N1) 6His-tagged PA (239 to 716 residues)/GST-tagged PB1 (1 to 25 residues) interaction expressed in Escherichia coli incubated overnight by ELISA
# In short: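 Wells coated with 400 ng E. coli-expressed 6His-PA(239–716) for 3 h at 37 °C, then blocked with 2% BSA/PBS for 1 h. 200 ng GST-PB1(1–25), or GST control, in serum-free DMEM added with compound or DMSO, overnight at room temperature. Bound protein detected with HRP-anti-GST and TMB, OD450. DMSO = 100% interaction. IC50 as mean ± SD, ≥3 experiments in duplicate.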
# [5] = test system: Influenza A virus; assay: Antiviral activity against Influenza A virus A/PR/8/34 (H1N1) infected in MDCK cells measured after 2 days by plaque reduction assay; format: functional, organism-based; settings: A/Puerto Rico/8/1934(H1N1), 48 h
# In short: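 MDCK monolayers infected with PR8 (H1N1, Cambridge lineage) at 40 PFU/well for 1 h at 37 °C with compound at various concentrations, in DMEM with 1 µg/mL TPCK-trypsin and 0.14% BSA. Overlay of the same medium with 1.2% Avicel plus compound. After 2 days, fixed with 4% formaldehyde, stained with 0.1% toluidine blue, plaques counted. DMSO mean = 100%. EC50 reported as mean ± SD, ≥3 independent experiments in duplicate.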
Compound,CC50 at 48 h [1],CC50 at 24 h [2],EC50 [3],IC50 [4],EC50 [5]
Cc1cccc(NC(=O)CSc2nc(-c3ccccc3)cc(-c3ccccc3)c2C#N)c1,> 250 µM,> 250 µM,86.6 µM,–,–
COC(=O)[C@H](CC(C)C)NC(=O)CSc1nc(-c2ccccc2)cc(-c2ccc(C)cc2)c1C#N,215 µM,–,–,149 µM,97 µM
COC(=O)[C@H](Cc1ccc(O)cc1)NC(=O)CSc1nc(-c2ccccc2)cc(-c2ccc(C)cc2)c1C#N,> 250 µM,–,–,18 µM,> 100 µM
CC[C@H](C)[C@H](NC(=O)CSc1nc(-c2ccccc2)cc(-c2ccc(C)cc2)c1C#N)C(=O)OC,> 250 µM,229 µM,53 µM,36 µM,39 µM
COC(=O)C[C@H](NC(=O)[C@@H](NC(=O)CSc1nc(-c2ccccc2)cc(-c2ccc(C)cc2)c1C#N)C(C)C)C(=O)OC,> 250 µM,> 250 µM,59 µM,143 µM,49 µM
Cc1ccc(-c2cc(-c3ccccc3)nc(SCC(=O)O)c2C#N)cc1,> 250 µM,218 µM,43 µM,56 µM,65 µM
COC(=O)C[C@H](NC(=O)[C@@H](NC(=O)CSc1nc(-c2ccccc2)cc(-c2ccc(C)cc2)c1C#N)C(C)C)C(=O)N[C@@H](CCSC)C(=O)OC,> 250 µM,–,–,68 µM,> 100 µM
COC(=O)[C@H](Cc1ccccc1)NC(=O)CSc1nc(-c2ccccc2)cc(-c2ccc(C)cc2)c1C#N,240 µM,–,–,> 200 µM,68 µM
COC(=O)[C@H](Cc1cnc[nH]1)NC(=O)CSc1nc(-c2ccccc2)cc(-c2ccc(C)cc2)c1C#N,152 µM,–,–,32 µM,80 µM
Cc1ccc(-c2cc(-c3ccccc3)nc(SCC(=O)N[C@H](C(=O)O)C(C)C)c2C#N)cc1,> 250 µM,250 µM,77 µM,76 µM,50 µM
COC(=O)[C@@H](NC(=O)CSc1nc(-c2ccccc2)cc(-c2ccc(C)cc2)c1C#N)C(C)C,210 µM,> 250 µM,41 µM,167 µM,52 µM
COC(=O)CC[C@H](NC(=O)CSc1nc(-c2ccccc2)cc(-c2ccc(C)cc2)c1C#N)C(=O)OC,> 250 µM,–,–,187 µM,> 100 µM
Cc1ccc(-c2cc(-c3ccccc3)nc(SCC(=O)N[C@H](C(=O)N[C@@H](CC(=O)O)C(=O)O)C(C)C)c2C#N)cc1,> 250 µM,–,–,77 µM,100 µM
Cc1ccc(-c2cc(-c3ccccc3)nc(SCNC(=O)OC(C)(C)C)c2C#N)cc1,> 250 µM,–,–,> 200 µM,> 100 µM
CSCC[C@H](N)C(=O)N[C@@H](CC(=O)O)C(=O)N[C@H](C(=O)N[C@@H](CC(N)=O)C(=O)N1CCC[C@H]1C(=O)N[C@H](C(=O)N[C@@H](CC(C)C)C(=O)N[C@@H](CC(C)C)C(=O)N[C@@H](Cc1ccccc1)C(=O)N[C@@H](CC(C)C)C(=O)N[C@@H](CCCCN)C(=O)N[C@H](C(=O)N1CCC[C@H]1C(=O)N[C@@H](C)C(=O)N[C@@H](CCC(N)=O)C(=O)N[C@@H](Cc1ccc(O)cc1)C(=O)NCC(=O)N[C@@H](CCCNC(=N)N)C(=O)N[C@@H](CCCCN)C(=O)N[C@@H](CCCCN)C(=O)N[C@@H](CCCNC(=N)N)C(=O)N[C@@H](CCCNC(=N)N)C(=O)N[C@@H](CCC(N)=O)C(=O)N[C@@H](CCCNC(=N)N)C(=O)N[C@@H](CCCNC(=N)N)C(=O)N[C@@H](CCCNC(=N)N)C(=O)N1CCC[C@H]1C(=O)N1CCC[C@H]1C(=O)O)C(C)C)[C@@H](C)O)C(C)C,> 250 µM,> 250 µM,15.5 µM,31.7 µM,49.7 µM
COC(=O)[C@H](CCCNC(=N)N)NC(=O)CSc1nc(-c2ccccc2)cc(-c2ccc(C)cc2)c1C#N,> 250 µM,–,–,48 µM,> 100 µM
Cc1ccc(-c2cc(-c3ccccc3)nc(SCC(N)=O)c2C#N)cc1,> 250 µM,218 µM,65 µM,102 µM,41 µM
CCC(CC)O[C@@H]1C=C(C(=O)O)C[C@H](N)[C@H]1NC(C)=O [OSELTAMIVIR CARBOXYLATE],> 250 µM,> 250 µM,–,–,0.015 µM
NC(=O)c1ncn([C@@H]2O[C@H](CO)[C@@H](O)[C@H]2O)n1 [RIBAVIRIN],> 250 µM,> 250 µM,23.8 µM,–,–
